Hits are enriched below; roughly 2.3% of the tested compounds scored in any of these assays.
V1aR counter: counter-screen for oxytocin receptor agonists: human V1a receptor agonists; AID 2797; actives 0.25% (n = 320,000); CHO-V1R cells, Fluo-8 calcium fluorescence, agonist mode; 0% DMSO, 100% 3 nM vasopressin; activation, % at 3 µM;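 active means activation above the mean activation of all tested compounds plus 3 SD, per screening run, cut at about 20% in these data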;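 further: signal is peak over basal fluorescence ratio across a 100 second FLIPR read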
TAAR1 ag: human TAAR1 agonism | CHO RD-HGA16 TAAR1, Fluo-8 calcium fluorescence; vehicle wells 0%, saturating PEA agonist 100% | activation, % at 3 µM | Q96RJ0 | actives 0.99% (n = 360,000);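 active means activation above the mean activation of all test compounds in the run plus 3 SD, cut at about 38% in these data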
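System: CHO RD-HGA16 cells carrying human TAAR1 plus Gα16; Incubation: 17-24 h seeding, 75 min 37 °C dye, 30 min RT; Measured by: Fluo-8 fluorescence, 5 s baseline then 140 s kinetic read; Control set: DMSO and PEA EC100; Replication: single well for each compound.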
OXTR potentiator: human OXTR potentiation; P30559; CHO-OTR cells, Fluo-8 calcium fluorescence, potentiator mode; 0% = oxytocin EC15, 100% = EC100; activation, % at 3 µM; actives 0.061% (n = 320,000);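 active means activation above that plate's cutoff, the mean activation of tested compounds plus 3 SD, cut at about 6.6% in these data, passing the limit was not always enough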;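 further: 100% uses oxytocin at 75 nM as the full agonist control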
Target sequence (P30559 whole entry, looked up): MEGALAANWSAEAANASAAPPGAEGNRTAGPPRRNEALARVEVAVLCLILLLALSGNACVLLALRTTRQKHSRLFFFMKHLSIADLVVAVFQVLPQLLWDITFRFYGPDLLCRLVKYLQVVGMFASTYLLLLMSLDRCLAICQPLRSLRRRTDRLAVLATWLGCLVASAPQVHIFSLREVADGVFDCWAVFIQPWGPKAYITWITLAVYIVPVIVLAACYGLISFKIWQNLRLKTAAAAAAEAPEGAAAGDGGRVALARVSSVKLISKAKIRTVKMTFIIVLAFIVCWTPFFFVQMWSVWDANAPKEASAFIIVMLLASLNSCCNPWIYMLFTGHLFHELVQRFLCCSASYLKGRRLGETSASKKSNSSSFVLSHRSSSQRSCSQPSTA
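Measured by – Fluo-8 calcium dye fluorescence · Test system – human OTR in CHO cells · Dosing – one concentration, 3.0 µM compound · Controls – EC15 oxytocin alone as 0%, 75 nM oxytocin as 100% · Evaluation – normalized max/min fluorescence ratio, % activation · Timing – 6 min pre-incubation, 100 s read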
OXTR ag: human OXTR agonism | P30559 | CHO-OTR cells, Fluo-8 calcium fluorescence; normalized: DMSO 0%, oxytocin 100% | activation, % at 3 µM | actives 0.32% (n = 320,000) | AID 2435;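 active means activation above the mean of all tested compounds plus 3 SD, cutoff set per screening run, cut at about 20% in these data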;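 further: peak over basal fluorescence ratio from a 100 s FLIPR kinetic read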
TAAR1 antag: antagonists of human TAAR1 | Q96RJ0 | CHO RD-HGA16 TAAR1, Fluo-8 calcium fluorescence, antagonist | actives 1.5% (n = 360,000) | inhibition, % at 3 µM;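 active means inhibition above a per-plate cutoff, the mean inhibition of test compounds on that plate plus 3 SD, cut at about 49% in these data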;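 further: 0% = DMSO plus EC80 beta-PEA response and 100% = DMSO alone without agonist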
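Assay system: RD-HGA16 CHO cells with stable hTAAR1 and Gα16 / Reagent: EC80 β-phenethylamine stimulus / Doses: 3 µM, single point / Timing: dye loading 75 min at 37 °C, then 30 min room temperature / Measured by: Fluo-8 intracellular calcium dye fluorescence, real-time kinetic reads / Controls: vehicle wells and EC80 agonist wells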
Numbers without * were called inactive; nt = no result shown.

SMILES	V1aR counter	TAAR1 ag	OXTR potentiator	OXTR ag	TAAR1 antag
CC(C)C1C(=O)N(Cc2cn(CCC3OCCCO3)nn2)CCS(=O)(=O)N1Cc1ccc(-c2ccc(Cl)cc2)cc1 (stereo not drawn)	nt	1	nt	nt	-14
COc1cc(CNCc2cc(OC)ccc2OC)cc(OC)c1	3	5	-6	7	-14
COc1ccc(S(=O)(=O)N(C)C[C@H]2Oc3c(NC(=O)Nc4ccccc4)cccc3C(=O)N([C@H](C)CO)C[C@@H]2C)cc1	nt	12	nt	nt	57*
COc1ccc(CNC(=O)[C@@H](Cc2ccccc2)NC(=O)[C@H]2O[C@@H](n3ccc(=O)[nH]c3=O)[C@H](O)[C@@H]2O)cc1	nt	2	nt	nt	-1
COc1ccc(NC(=S)N(CCCN2CCCC2)Cc2cccn2Cc2ccc(Cl)cc2)cc1Cl	9	40*	-20	12	36
COc1ccc2[nH]c(=O)c(CN(Cc3ccccc3OC)Cc3nnnn3CC3CCCO3)cc2c1 (stereo not drawn)	0	1	-2	1	-13
COc1ccc(N(C)S(=O)(=O)c2cccc(C(=O)OCC(=O)N3CC(C)CC(C)C3)c2)cc1 (stereo not drawn)	8	9	-10	6	54*
Oc1ccccc1CNc1ccc(Br)cn1	2	0	-9	0	71*
CN(C)/C=C1/C(=O)N(c2ccc([N+](=O)[O-])cc2)N=C1c1ccccc1	0	13	-9	0	27
COc1ccc(CCC(=O)NCCS(=O)(=O)N2CCN(c3ccccc3F)CC2)cc1	2	11	-2	0	38
COCCN(C(=O)CNC(=O)c1cccs1)C(C(=O)NC(C)(C)C)c1ccccc1 (stereo not drawn)	1	5	1	0	0
OC(Cn1ccnc1)c1ccc(Cl)cc1Cl (stereo not drawn)	1	9	-15	0	0
Cc1snc(S(=O)(=O)/C(C#N)=N/Nc2ccc(C(F)(F)F)cc2)c1C#N	1	6	-4	2	12
CCn1c2ccccc2c2cc(/C=N/NC(=O)c3cc(O)cc(O)c3)ccc21	8	3	-4	-2	10
CCCc1cc(=O)oc2c3c(c4c(c12)OC(C)(C)C=C4)OC(C)C(C)C3O (stereo not drawn)	0	2	-5	-2	-1
O=C(O)c1ccccc1-c1c2cc(I)c(=O)c(I)c-2oc2c(I)c(O)c(I)cc12	205*	136*	-12	232*	83*
Cc1ccc(N=Nc2[nH]c3ccccc3c2O)cc1	22*	2	-9	32*	-6
CCN(CC1CCCO1)C(=O)c1cc(COc2ccccc2SC)on1 (stereo not drawn)	6	-1	0	2	-16
C=CC[C@H](CC(=O)N(CCO)Cc1ccccc1)C(=O)NCCOC(=O)[C@H](CC=C)CC(=O)OC(C)(C)C	2	3	-7	-1	-11
Cc1ccc2nc(N(CCCN(C)C)C(=O)c3ccc(S(=O)(=O)N4CCCCCC4)cc3)sc2c1	17	50*	-13	14	15
CC(C)(C)c1ccc(C(=O)Nc2ccccc2Cl)cc1	-1	29	0	-1	25
NC(Cc1ccc(C(F)(F)F)cc1)c1csc(Nc2cc(NCc3ccco3)ncn2)n1 (stereo not drawn)	nt	38*	nt	nt	29
COc1ccc(COc2cc(-c3cccc(OC)c3)nc3ccc(NC(=O)c4ccc(C)cc4)cc23)cc1	1	7	-15	0	47
CCOc1ccccc1N1CCN(C/C=C/c2ccc(N(C)C)cc2)CC1	0	37*	2	-1	-9
COc1ccc(OC)c(S(=O)(=O)N(C)CC(=O)N2CCc3ccccc3C2)c1	0	45*	-7	0	13
SMILES	V1aR counter	TAAR1 ag	OXTR potentiator	OXTR ag	TAAR1 antag
Cc1cccc(N2C(=O)c3cccc4c(N)ccc(c34)C2=O)c1	139*	101*	-27	172*	45
O=c1oc2ccc(C#CC3(O)CCCCC3)cc2cc1-n1cc(-c2ccccn2)nn1	3	18	0	1	52*
Cc1cc(C(=O)COC(=O)c2ccncc2)c(C)n1CCc1ccc(F)cc1	2	48*	-21	3	10
CC(C)(C)c1ccc(S(=O)(=O)Nc2ccc(Cc3ccncc3)cc2)cc1	13	46*	-9	19	39
O=C(NC1CCCCC1)C(c1c(F)cccc1Cl)N(C(=O)c1csnn1)C1CC1 (stereo not drawn)	-1	1	-6	-1	2
N#Cc1ccccc1CSc1ccc(-c2nc3ccccc3[nH]2)cn1	5	13	-10	10	50*
COC(=O)Cc1ccc(OC(=O)CCS(=O)(=O)c2ccc(Cl)cc2)cc1	1	0	-1	0	-36
COc1ccc(NC(=O)c2cc(-c3ccco3)nc3ccccc23)cc1S(=O)(=O)N1CCOCC1	-1	19	-5	-1	45
NC(=O)c1cc([N+](=O)[O-])ccc1NCC1CCCCC1	-2	38*	-8	-2	-15

Screens deposited in PubChem BioAssay by The Scripps Research Institute Molecular Screening Center.
